The list is not random: actives were taken first. Their share in the collection is about 4.1%.
KCNK9 inh: KCNK9 potassium channel inhibitors, primary screen, HEK293 cells, thallium flux; Potassium channel subfamily K member 9 (Homo sapiens), Q9NPC2; FluxOR thallium flux fluorescence; stronger effect = lower value; B-score at 10 µM; 1.2% of 310,000 active; AID 488922, 2010;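 active means ratio B-score over 3 SD below the library mean, with starting fluorescence within 5 SD of its mean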;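 further: negative B-score means less thallium flux so channel inhibition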
KCNK3 inh: human KCNK3 channel inhibitors, primary screen, CHO cells, FluxOR thallium flux, B-score; FluxOR fluorescence; stronger effect = lower value; Potassium channel subfamily K member 3 (Homo sapiens), O14649; 0.84% of 340,000 active; AID 602410, 2012; B-score at 10 µM;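 active means B-score under library mean minus 4 SD, starting fluorescence ratio at most library mean plus 5 SD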;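 further: more negative B-score means stronger inhibition of thallium flux through KCNK3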
hERG protect: hERG rescue from dofetilide block, primary screen, cell-based, CHO-hERG, FluxOR thallium flux, dofetilide IC70 | dofetilide IC70 present | Voltage-gated inwardly rectifying potassium channel KCNH2 (Homo sapiens), Q12809 | 0.51% of 310,000 active | activation (rescue from dofetilide block), less the hit threshold, % at 10 µM;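 active means activation above the mean of controls blocked by dofetilide plus 5 SD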;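 further: thallium influx through hERG after potassium depolarization seen as dye fluorescence rise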
KCC2 mod: KCC2 cotransporter modulators, thallium flux, primary screen, cell-based, HEK293 KCC2, FluoZin-2 fluorescence, MLSMR; KCC2 cells, thallium flux FluoZin-2 fluorescence; AID 1456, 2008; Solute carrier family 12 member 5 (Homo sapiens), Q9H2X9; 2.2% of 190,000 active; B-score of Tl+ flux slope (higher = more flux/activation; lower = inhibition) at 10 µM;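 active means thallium flux slope and its plate-corrected score both differing from the plate sample mean at a set confidence after two filtering rounds, in either direction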;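 further: slope of fluorescence scaled to starting intensity during 10 to 20 s after thallium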
KCNQ1 pot: potentiators or activators of KCNQ1 channel, primary screen, cell-based, thallium flux, high-throughput; 0.35% of 310,000 active; CHO-K1 KCNQ1, thallium flux FluxOR fluorescence; stronger effect = higher value; B-score at 10 µM;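 active means fluorescence ratio B-score, a plate-corrected score, at least three library SD, with initial intensity B-score within 5 SD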
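System: CHO-K1 cells stably expressing KCNQ1 / Medium: assay buffer for compound exposure, DMSO matched across wells / Reagent: thallium- and potassium-containing depolarizing buffer / Compound: one concentration, matched DMSO / Incubation: 20 min compound pretreatment at room temperature / Measured by: kinetic FluxOR fluorescence, 10 s baseline plus 110 s post-stimulus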
KCNQ1 block: inhibitors of human KCNQ1 channel, primary screen, cell-based, thallium flux, high-throughput | Potassium voltage-gated channel subfamily KQT member 1 (Homo sapiens), P51787 | CHO-K1 KCNQ1, FluxOR thallium flux fluorescence; stronger effect = higher value | B-score at 10 µM | 1.3% of 310,000 active;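 active means compounds whose thallium flux B-score, printed positive for inhibition, exceeds three library SD while starting fluorescence stays within three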;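 further: channel opened by potassium depolarization with thallium stimulus after 20 min compound exposure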
KCNQ1 inh valid: KCNQ1 potassium channel inhibitors, confirmation, cell-based, Tl flux, duplicate; shares compounds with KCNQ1 block; KCNQ1 cell line, FluxOR thallium flux fluorescence; inhibition, % at 10 µM; 93% of 1,600 active;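 active means primary screen active, with duplicate mean exceeding buffer control mean plus 3 SD of buffer wells, cut at about 28% in these data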;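 further: 0% = buffer control ratio and 100% = XE991 inhibitor control ratio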
CHO KCNQ1 ctr: thallium flux effects in parental CHO cells, counter-screen for KCNQ1 inhibitor project, cell-based, Tl flux; AID 588366, 2011; 21% of 1,600 active; fluorescence ratio (Tl flux) at 10 µM; parental CHO-K1, FluxOR thallium flux fluorescence ratio; stronger effect = lower value; zero means no signal rise above baseline; shares compounds with KCNQ1 block;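 active means mean of duplicate thallium-flux fluorescence ratios in parental host cells more than 5 SD below the buffer control mean, cut at about 0.38 in these data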;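 further: ratio is peak minus minimum fluorescence divided by baseline fluorescence; actives read low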
KCNQ1 ephys val: KCNQ1 channel inhibitors, confirmation, orthogonal assay, cell-based, automated electrophysiology. shares compounds with KCNQ1 block. KCNQ1-CHO cells, automated patch clamp current. calls only at 10 µM. 20% of 490 active. AID 624120, 2012;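 active means KCNQ1 current drop exceeding 3 SD of negative control wells, seen in both duplicate runs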;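 further: steady state current during a 2 s step from -80 to +40 mV; negative values mean current inhibition and positive values mean potentiation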
KCNQ2 spec: KCNQ2 channel inhibition, selectivity assay for KCNQ1 inhibitor project, cell-based | shares compounds with KCNQ1 block | KCNQ2 cells, FluxOR thallium flux fluorescence | inhibition, % at 10 µM | 71% of 1,600 active;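 active means mean percent inhibition of the KCNQ2 thallium signal more than 5 SD above the buffer-only control wells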;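 further: KCNQ2 expressed in CHO cells; 0% = buffer control wells and 100% = XE-991 inhibitor control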
KCNQ1-KCNE1 inh: KCNQ1/KCNE1 channel inhibition, selectivity assay for KCNQ1 inhibitor project, CHO-K1 cells, thallium flux, FluxOR; inhibition, % at 10 µM; AID 652147, 2013; 77% of 1,600 active; FluxOR thallium flux fluorescence; shares compounds with KCNQ1 block;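 active means mean percent inhibition of duplicate wells above the buffer-only control mean plus 3 SD of those controls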;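 further: 0% = buffer only wells and 100% = XE-991 inhibitor control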
* hit, by the source's call; i = inactive; / = no result shown; + = active, no number.

SMILES | KCNK9 inh | KCNK3 inh | hERG protect | KCC2 mod | KCNQ1 pot | KCNQ1 block | KCNQ1 inh valid | CHO KCNQ1 ctr | KCNQ2 spec | KCNQ1-KCNE1 inh | others
CC1CCN(C(=O)CCNS(=O)(=O)c2ccc(Br)cc2)CC1 | / | i | / | / | / | / | / | / | / | /
Cc1ccc(-c2nnn(C(C)C(=O)N3c4ccccc4CCc4ccccc43)n2)cc1 (stereo not drawn) | i | i | -6 | -2.3 | i | 6* | 135* | 0.42 | 92%* | 162%* | KCNQ1 ephys val=i
CC1CCCCN1CC(O)COCCC12CC3CC(CC(C3)C1)C2 (stereo not drawn) | i | i | -10 | -1.4 | i | 8* | 90* | 0.52 | 71%* | 64%* | KCNQ1 ephys val=+
O=C(NCc1cccnc1)c1ccc(COc2cccc3ccccc23)o1 | i | i | -3 | -2.4 | i | i | / | / | / | /
COc1cc(CN(C)C(=O)C2CCN(S(=O)(=O)c3cccs3)CC2)ccc1OC(F)F | / | i | / | / | / | / | / | / | / | /
O=C(NCc1ccco1)c1ccccc1Nc1ccc(F)cc1 | i | i | -14 | -0.48 | i | 7* | 105* | 0.41 | 63%* | 91%* | KCNQ1 ephys val=+
COc1ccc(Nc2nc(-c3ccccc3)nc3ccccc23)c(OC)c1 | i | i | -8 | 0.33 | i | 11* | + | 0.41 | 108%* | i | KCNQ1 ephys val=i
O=C(Nc1cccc(Cl)c1)Nc1nccs1 | i | i | -6 | 0.46 | i | 7* | 70* | 0.54 | i | 42%*
Clc1ccc(-c2cc3ccccc3[nH]2)cc1 | i | i | -17 | 0.7 | i | 6* | 124* | 0.55 | i | 98%*
Cc1cc(-c2ccc(S(=O)(=O)N(C)c3ccc(C)c(C)c3)s2)on1 | i | i | -6 | / | i | 9* | 128* | 0.34* | 143%* | 150%*
COc1ccc(OC)c(NC(=S)NC(=O)c2ccc(Br)o2)c1 | i | i | 2 | / | i | i | / | / | / | /
Cc1ccc(NC(=O)C(c2ccc(Cl)cc2Cl)N2CCCC2)cc1 (stereo not drawn) | -7.1* | i | -9 | 0.5 | i | 8* | 92* | 0.38 | i | 152%* | KCNQ1 ephys val=+
O=C(NC1CCCCC1)C(c1ccncc1)N(Cc1ccc2c(c1)OCO2)C(=O)c1cnsn1 (stereo not drawn) | i | i | -7 | -0.15 | i | 7* | 65* | 0.44 | i | 72%*
COc1ccccc1OCC(=O)NNC(=O)Nc1ccc(Cl)cc1 | i | i | -11 | -0.98 | i | i | / | / | / | /
CC1CCCC(=NNC(=O)C2COc3ccccc3O2)C1 (stereo not drawn) | / | i | / | / | / | / | / | / | / | /
Cc1cc(C)c(S(=O)(=O)n2ccc3ccccc32)c(C)c1 | i | i | -7 | / | i | 9* | 106* | 0.38* | 116%* | 142%*
COc1ccc(-n2c(C)cc(C(=O)COC(=O)Cn3cnc4ccccc43)c2C)cc1 | i | i | -7 | / | i | 9* | 97* | 0.41 | 85%* | 110%* | KCNQ1 ephys val=i
CC(C)Cn1c(N)c(C(=O)COC(=O)c2ccc(Br)cc2)c(=O)n(C)c1=O | / | i | / | / | / | / | / | / | / | /
Cc1ccc(Cl)cc1NC(=O)COC(=O)CSc1ccccc1 | / | i | / | / | / | / | / | / | / | /
Nc1nc2c(nnn2Cc2ccc(Cl)c(Cl)c2)c(=O)[nH]1 | / | i | / | / | / | / | / | / | / | /
O=C1C2C(c3cccc(/C=C/c4ccccc4)c3)CC=CC2C(c2ccc(C(F)(F)F)cc2)N1Cc1ccccc1 (stereo not drawn) | i | i | -6 | 0.046 | i | i | / | / | / | /
CN(c1ccccc1)S(=O)(=O)c1ccc(C(=O)OCC(=O)NCc2cccs2)cc1 | i | i | -12 | -0.034 | i | 6* | 38* | 0.47 | 69%* | i
Cc1ccc(C2(C(F)(F)F)NC(=O)N3CCN=C3S2)cc1 (stereo not drawn) | i | i | -11 | 0.14 | i | i | / | / | / | /
CCOC(=O)c1c(NC(=O)CSc2nnc(-c3c[nH]c4ccccc34)n2C)sc2c1CCCC2 | i | i | -21 | -2.3 | i | 7* | 64* | 0.46 | 65%* | i
CCOC(=O)C1=C(N)Oc2ccc3ccccc3c2C1c1cccc(O)c1 (stereo not drawn) | i | i | -8 | / | i | 6* | 116* | 0.39 | 122%* | 123%* | KCNQ1 ephys val=i
CCC(=O)N1CCN(c2ccccc2NC(=O)c2cccc(C)c2)CC1 | i | i | -9 | -0.057 | i | i | / | / | / | /
O=C1CN(C(=O)COC(=O)CCc2ccccc2O)c2ccccc2N1 | / | i | / | / | / | / | / | / | / | /
CCCn1nc(NC(=O)c2cccs2)c2cc3cccc(C)c3nc21 | i | i | -10 | 0.19 | i | 7* | 158* | 0.32* | i | +
O=C(Nc1nc(-c2cccs2)c(C(=O)C(F)(F)F)s1)c1ccccc1 | i | i | -12 | -2.5 | i | 7* | 25* | 0.48 | i | i

Screening results from PubChem BioAssay.
